According to article PMC3086571 (Organometallics, 2011):

Assays:
[1] = test system: CH1 cells (ovarian carcinoma); experiment: MTT cytotoxicity assay, CH1; assay type: cell-based, human; conditions: for capacity of inhibiting tumor cell proliferation in vitro: CH1 ovarian cancer cells; for IC50: Homo sapiens, CH1, 96 h, read-out: IC50 CH1
Outline: (§1)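 Adherent monolayers grown in supplemented MEM with 10% heat-inactivated FBS at 37 °C, 5% CO2. Cells were trypsinised and seeded at 4 × 10^3 (A549), 1.5 × 10^3 (CH1) or 2.5 × 10^3 (SW480) per well, then left 24 h. Compound dilutions in complete medium were applied for 96 h. MTT was added for 4 h and formazan dissolved in DMSO; OD read at 550/690 nm versus untreated controls. IC50 was interpolated from the curves; ≥3 independent experiments, triplicates.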

Aqueous stability [2] = assay type: physicochemical; conditions: for Stability (amount of aqua complex in the solution), 1H NMR: D2O, after 18 or 24 h incubation (NMR: 18 h)
Outline: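 Test compound (1−2 mg/mL) dissolved in D2O; 1H NMR spectra recorded immediately after dissolution and again after 18 h to follow chlorido-to-aqua exchange.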

Aqueous stability [3] = assay type: physicochemical; conditions: water, 25 °C, after 18 or 24 h incubation
rat skeletal myoblasts = conditions: in vitro, preliminary; cited from earlier work
topoisomerase II = conditions: electrophoretic assay with plasmid DNA; cited from earlier work
[4] = test system: A549 cells (nonsmall cell lung carcinoma); experiment: MTT cytotoxicity assay, A549; assay type: cell-based; conditions: Homo sapiens, A549, 96 h, read-out: IC50 A549
Outline: as §1

[5] = test system: SW480 cells (colon carcinoma); experiment: MTT cytotoxicity assay, SW480; assay type: cell-based; conditions: Homo sapiens, SW480, 96 h, read-out: IC50 SW480
Outline: as §1

Molecule	capacity of inhibiting tumor cell proliferation in vitro [1]	sensitivity of CH1 cells relative to SW480 cells ([1]; ratio of IC50 SW480 / CH1)	Stability (amount of aqua complex in the solution), 1H NMR (Aqueous stability [2]) [%]	free ligand from decomposition of the aqua species (Aqueous stability [2]; aqueous solution, over 24 h)	Stability (amount of aqua complex in the solution), CZE-ICP-MS (Aqueous stability [3]) [%]	cytotoxic activity in rat skeletal myoblasts (rat skeletal myoblasts)	topoisomerase II inhibition (topoisomerase II)	IC50 [4] [µM]	IC50 [1] [µM]	IC50 [5] [µM]
CC1COc2c(N3CCN(C)CC3)c(F)cc3c(=O)c(C(=O)[O-])cn1c23.Cc1ccc(C(C)C)cc1.[Cl-].[Ru+2] (centres unmarked) [Compound 1, chlorido(η^6-p-cymene)(ofloxacinato-κ^2O,O)ruthenium(II)]	moderate	about 10 times	45	more than 40%	56	no significant activity	very little topoisomerase II inhibition			
CCn1nc(C(=O)O)c(=O)c2cc3c(cc21)OCO3 [cin-H, cinoxacin]								> 320	> 320	> 320
CCn1cc(C(=O)O)c(=O)c2ccc(C)nc21 [nal-H, nalidixic acid]								> 320	> 320	> 320
CC1COc2c(N3CCN(C)CC3)c(F)cc3c(=O)c(C(=O)O)cn1c23 (centres unmarked) [oflo-H, ofloxacin, reference compound]							very little topoisomerase II inhibition	> 320	> 320	> 320
Chlorido(η^6-p-cymene)(cinoxacinato-κ^2O,O)ruthenium(II) [Compound 3]	inactive		90		87					
Chlorido(η^6-p-cymene)(nalidixicato-κ^2O,O)ruthenium(II) [Compound 2]	inactive		94		93					
